MEKK2 WT-MEK5 – raises or lowers MEK5 binding to wildtype human MEKK2 PB1 domain; binding response (% of control), % at 10 µM; bead flow cytometry, Alexa488-MEK5 binding to MEKK2 WT; actives lie on both sides; AID 1531; hit rate 1.1% among 290,000; in the data active = binding response below about 67% or above about 130%
IMP-1 inh – inhibitors of Pseudomonas aeruginosa IMP-1 metallo-beta-lactamase; purified IMP-1, nitrocefin hydrolysis, epi-absorbance fluorescence; inhibition, % at 5.6 µM; hit rate 0.45% among 290,000; AID 1556;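 active = inhibition above the mean plus 3 SD of all compounds in the same screening run, cut at about 4.5% in these data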;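 also: 0% = IMP-1 with DMSO and 100% = DMSO wells lacking enzyme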
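System – purified recombinant IMP-1 beta-lactamase · Input – IMP-1 dispensed at 0.2 nM · Timing – 15 min preincubation plus 25 min reaction at 25 °C · Signal – Epi-absorbance fluorescence, 480 nm excitation, 530 nm emission · Measure – percent IMP-1 inhibition derived from blank-referenced optical density · Controls – Enzyme-plus-DMSO low control, enzyme-free DMSO high control · Replication – singlicate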
VIM-2 inhibitor – blocks Pseudomonas aeruginosa VIM-2 metallo-beta-lactamase; inhibition, % at 5.6 µM; purified VIM-2, nitrocefin hydrolysis, epi-absorbance fluorescence; hit rate 0.89% among 290,000;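 active = inhibition above the mean of all tested compounds plus 3 SD, cutoff set per screening run, cut at about 7.5% in these data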;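 also: red hydrolysis product quenches plate fluorescence so inhibitors raise well fluorescence; 0% = enzyme with DMSO and 100% = DMSO without enzyme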
MEKK3 PB1 HTS – raises or lowers MEK5 binding to the human MEKK3 PB1 domain | bead-based flow cytometry, Alexa488-MEK5 binding to MEKK3; actives lie on both sides; 0 = blocked by unlabeled MEK5, 100 = vehicle | Q99759 | AID 1529 | binding response (% of control), % at 10 µM | hit rate 1.4% among 290,000;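 active = binding response more than 3 SD above or below the average of its plate-row segment, actives on both sides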;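 also: Alexa488 bead fluorescence after subtracting the streptavidin-only scavenger bead signal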
Target sequence (Q99759 whole entry, looked up, the tested form may be a part): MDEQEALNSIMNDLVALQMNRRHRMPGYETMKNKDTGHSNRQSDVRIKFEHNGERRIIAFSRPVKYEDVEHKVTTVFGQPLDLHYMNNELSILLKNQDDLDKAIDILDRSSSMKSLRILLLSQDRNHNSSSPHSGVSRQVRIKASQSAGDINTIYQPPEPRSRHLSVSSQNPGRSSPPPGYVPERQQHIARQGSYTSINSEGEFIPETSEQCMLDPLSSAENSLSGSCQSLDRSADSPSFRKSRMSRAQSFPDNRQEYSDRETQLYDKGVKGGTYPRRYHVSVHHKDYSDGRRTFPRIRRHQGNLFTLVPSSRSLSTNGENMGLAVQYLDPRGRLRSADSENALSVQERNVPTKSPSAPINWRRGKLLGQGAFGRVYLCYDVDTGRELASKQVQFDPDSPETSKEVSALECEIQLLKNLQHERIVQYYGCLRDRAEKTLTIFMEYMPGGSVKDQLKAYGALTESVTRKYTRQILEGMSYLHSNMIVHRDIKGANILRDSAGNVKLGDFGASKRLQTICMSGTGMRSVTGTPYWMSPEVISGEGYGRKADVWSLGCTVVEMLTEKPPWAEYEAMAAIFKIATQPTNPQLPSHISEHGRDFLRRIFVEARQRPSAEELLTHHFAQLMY
MEKK2 mut-MEK5 – signal of MEK5 binding to mutant human MEKK2 PB1 domain; hit rate 0.35% among 290,000; bead flow cytometry, Alexa488-MEK5 binding to MEKK2 mutant; percent response, % at 10 µM; in the data active = percent response above about 24%, passing the limit was not always enough
Starred values were filed as active, the others as inactive; . = no result given; ! = not confirmed by another sample; [ ] = another dose, or the depositor's remark. In the library only some 3.4% were active in any assay of this set; here they are far more common.

SMILES	MEKK2 WT-MEK5	IMP-1 inh	VIM-2 inhibitor	MEKK3 PB1 HTS	MEKK2 mut-MEK5
CC1=NNC(=O)C1Cc1ccc(F)cc1 (stereo not drawn)	100.0	-2.6	8.4*	104.0	3.0
CCCn1c(=N)c(S(=O)(=O)c2ccc(F)cc2)cc2c(=O)n3ccccc3nc21	97.0	-4.3	8.9*	100.0	1.0
CC1=CC(=O)c2c(O)ccc(O)c2C1=O	79.0	5.3*	2.9	90.0	-11.0
O=C1C(=O)c2ccc(-c3ccccc3)cc2-c2ccccc21	95.0	-5.1	1.8	85.0	0.0
Cc1cc(C)c2c(n1)sc1c(N3CCN(CCO)CC3)ncnc12	105.0	2.0	11.8*	100.0	3.0
Cc1ccc2nc(N(CCN(C)C)C(=O)c3ccc4ccccc4c3)sc2c1	130.0	-2.2	-1.7	105.0	14.0
O=C(NCCCn1ccnc1)c1cc2c(ccc3ccccc32)o1	98.0	-2.5	4.3	93.0	-1.0
CCOc1ccc([N+](=O)[O-])cc1CNC1CCCCCCC1	103.0	38.8*	0.8	102.0	0.0
Cc1cc(-c2ccccc2)nc(SC(C(=O)O)c2ccccc2)n1 (stereo not drawn)	-1.0*	-1.6	-2.5	103.0	4.0
COc1cc(-c2ccc3c(=O)c4ccccc4n(C)c3c2)cc(OC)c1OC	95.0	-0.7	11.7*	100.0	0.0
O=C(OCCN1CCOCC1)c1cccnc1	101.0	8.4*!	-1.0	97.0	4.0
Cn1c(-c2ccc3c(c2)OCO3)cc(=O)c2ccccc21	112.0	-1.4	-0.3	115.0	6.0
O=C(Cn1ncc2c([nH]c3ccccc32)c1=O)Nc1ccc(CN2CCCCC2)cc1	147.0*	-1.8	-1.0	107.0	25.0*
COC(=O)CSc1nc2sc3c(c2c(=O)n1-c1ccc(OC)cc1)CCN(C)C3	93.0	5.8*	1.9	93.0	-5.0
CCOC(=O)c1ccccc1Nc1cc(C)nc2nc(C)nn12	101.0	-1.9	9.5*	100.0	1.0
O=C(O)C1CC=CCC1C(=O)NNc1c(Cl)cc(Cl)cc1Cl (stereo not drawn)	101.0	-1.9	-1.8	105.0	-5.0
NC(=O)c1ccc(-n2nnnc2SCc2ccccc2)cc1	109.0	-4.1	-3.2	108.0	5.0
Cc1cc(OC(C)C(=O)NCc2ccncc2)c2c(C)c(C)c(=O)oc2c1 (stereo not drawn)	103.0	-1.0	9.3*	98.0	-2.0
COc1ccc(Nc2cc(C)nc3nc(C)nn23)c(OC)c1	97.0	-3.1	12.2*	99.0	-4.0
CC1CCCCN1S(=O)(=O)c1ccc2[nH]c(=O)cc(C(=O)NCCCN3CCCCCC3)c2c1 (stereo not drawn)	143.0*	-2.4	-1.1	103.0	20.0
COc1ccc(CN2CCOCCOCCOCCOCC2)cc1	-3.0*	-3.0	-1.5	94.0	19.0
CCCCCCC(=O)NN1CCN(C)CC1	103.0	8.0*	-3.7	101.0	11.0
CCc1nc(NCc2cccnc2)c2oc3ccccc3c2n1	95.0	-3.0	11.5*	100.0	-2.0
CCN1CCN(Cc2ccc(NC(=O)c3ccc(C)c(NC(=O)c4nccn4C)c3)cc2C(F)(F)F)CC1	104.0	.	.	94.0	3.0
O=S(=O)(Nc1ccc2c(c1)OCCO2)c1cccs1	104.0	-3.3	-3.2	102.0	0.0
SMILES	MEKK2 WT-MEK5	IMP-1 inh	VIM-2 inhibitor	MEKK3 PB1 HTS	MEKK2 mut-MEK5
COc1ccc(C2c3ccc4ccccc4c3Oc3ncn4nc(Cc5ccccc5)nc4c32)cc1OC (stereo not drawn)	94.0	-1.0	-1.3	96.0	-1.0
CCOC(=O)CSc1nnc(-c2ccco2)n1-c1ccc(C)cc1	97.0	-2.7	-2.1	101.0	-3.0
CCOc1ccc(C(=O)CCCC(=O)c2ccc(OCC)cc2)cc1	111.0	-4.9	-1.5	108.0	6.0
CC1(C)Cc2c(sc3nc(NCCN4CCOCC4)n4ncnc4c23)CO1	94.0	16.2*	6.8	93.0	-6.0
O=C(CCCc1ccccc1)Nc1ccc(S(=O)(=O)N2CCOCC2)cc1	101.0	-1.8	-1.2	99.0	-3.0
Cc1[nH]c2ccccc2c1Cc1nnc(SCC(N)=O)o1	108.0	9.6*	0.3	104.0	8.0
O=C(O)c1ccccc1NS(=O)(=O)c1cccc(C(F)(F)F)c1	99.0	-4.0	0.9	95.0	3.0
CCOC(=O)c1c(C)n(C)c2ccc(OCC(O)CN3CCC(C)CC3)cc12 (stereo not drawn)	112.0	-2.5	7.9*	102.0	2.0
O=C(N/N=C\c1ccccc1OCc1ccccc1)c1ccco1	100.0	-3.1	-1.9	99.0	7.0
COc1ccc2nc(N(CCN(C)C)C(=O)c3ccc4ccccc4c3)sc2c1	132.0	-0.5	-0.4	101.0	8.0
COc1cc(CNCCCN2CCOCC2)ccc1OCC(=O)Nc1cccc(C(F)(F)F)c1	119.0	-1.3	1.1	104.0	8.0
COc1cccc(Nc2nc3ccccc3n3cnnc23)c1	107.0	-3.5	7.8*	106.0	12.0
O=C(Cn1cnc2c(cnn2-c2ccc(Cl)cc2)c1=O)NC1CCCCC1	104.0	5.4*	-2.0	113.0	7.0
O=c1oc2ccccc2c2c1ncn2CCN1CCOCC1	100.0	-1.5	-1.5	98.0	-2.0
Cc1ccc(C(=O)N/C(=C\c2cccs2)C(=O)NC2CCCCC2)cc1	103.0	1.0	0.2	103.0	3.0
O=C(C1CCN(C2CCN(Cc3ccc4c(c3)CCO4)CC2)CC1)N1CCCC1	98.0	-2.9	-2.8	95.0	-12.0
Cc1cc(Cl)ccc1OCC(=O)OC(C)C(=O)N(C)C (stereo not drawn)	.	-1.8	-0.9	.	.
CCN(CC)S(=O)(=O)c1ccc(OC)c(NC(=O)C2CC(=O)N(c3ccc4c(c3)OCCO4)C2)c1 (stereo not drawn)	-2.0*[inhibitor]	-0.9	0.9	0.0*[inhibitor]	-21.0
Oc1c(N=NC(=S)Nc2ccccc2F)c2ccccc2n1Cc1ccccc1	94.0	-1.5	-0.4	100.0	-6.0
C=CCNC(=O)c1cc(Cl)ccn1	93.0	-1.4	-4.1	101.0	-6.0
COC(=O)CSc1nnc(-c2ccco2)n1-c1ccc(C)cc1	101.0	6.0*	0.4	103.0	1.0
Cc1ccc2nc3c(cc(C(=O)NCCc4ccccc4)c(=N)n3CCN3CCOCC3)c(=O)n2c1	105.0	-4.3	0.0	101.0	6.0
Cc1ccc(/C=C2/C(=O)c3ccc(C(=O)O)cc3C2=O)o1	93.0	-0.5	-2.6	98.0	-9.0

Compound activity (PubChem)
